Ins promoter up = MIN6 insulin promoter up-regulation; z-score at 5 µM; AID 1625; MIN6 insulin promoter-GFP reporter, high-content imaging; hits give high values; actives 0.3% (n = 190,000);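 active = z-score above 3 at 5 µM with at least 500 cells counted in the well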
NPY-Y1 PAM-ag = potentiators or agonists of human neuropeptide Y receptor Y1; P25929; NPY-Y1 expressing cells, potentiator/agonist activation; activation, % at 3.6 µM; actives 0.37% (n = 220,000); AID 1304; in the data active = activation above about 33%, passing the limit was not always enough;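 also: cells stimulated with NPY at EC10 then isoproterenol at EC100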
Insulin prom inh = TRM-6 insulin promoter activity inhibition; TRM-6 cells (human fetal islet line), insulin promoter-eGFP reporter, imaging; reporter expression induced with tamoxifen; inhibition, % at 2 µM; actives 0.9% (n = 130,000); AID 1273;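 active = inhibition above the mean plus 3 SD, with well images judged a real hit on visual review, cut at about 60% in these data, passing the limit was not always enough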
NPY2 pot ag = human NPY-Y2 potentiation or agonism, primary screen; actives 0.45% (n = 220,000); cells expressing NPY-Y2, potentiator/agonist read-out; P49146; activation, % at 3.6 µM; in the data active = activation above about 27%;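 also: cells stimulated with NPY near EC25 plus isoproterenol at EC100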
Target sequence (P49146 whole entry, looked up): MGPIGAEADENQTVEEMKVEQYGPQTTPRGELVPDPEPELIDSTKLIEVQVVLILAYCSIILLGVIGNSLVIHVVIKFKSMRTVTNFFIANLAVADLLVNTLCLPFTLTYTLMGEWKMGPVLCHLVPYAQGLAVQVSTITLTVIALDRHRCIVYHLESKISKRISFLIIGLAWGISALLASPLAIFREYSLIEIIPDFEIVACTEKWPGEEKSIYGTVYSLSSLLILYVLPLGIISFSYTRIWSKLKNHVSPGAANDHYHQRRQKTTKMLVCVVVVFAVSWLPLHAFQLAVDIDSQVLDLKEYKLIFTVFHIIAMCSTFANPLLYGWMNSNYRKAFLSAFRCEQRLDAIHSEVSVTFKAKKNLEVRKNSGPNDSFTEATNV
NPY-Y1 antag = antagonists of human neuropeptide Y receptor Y1. P25929. HEK293-CNG Y1 cells, membrane potential fluorescence; NPY at EC95, then isoproterenol. inhibition, % at 3.6 µM. actives 1% (n = 200,000);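 active = inhibition above the campaign mean inhibition of all tested compounds plus 3 SD, cut at about 20% in these data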
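material = HEK293 cells with Y1 receptor plus CNG channel | also added = NPY 25 nM then isoproterenol 1 µM plus Ro 20-1724 25 µM | schedule = dye 3 h, compound 60 min room temperature, stimulation 45 min | measured by = membrane potential fluorescence | benchmarks = high control isoproterenol alone, low control NPY with isoproterenol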
NPY Y2 blocker = blocks the human neuropeptide Y Y2 receptor; P49146; NPY-Y2 expressing cells, antagonist mode; inhibition, % at 2.7 µM; actives 0.99% (n = 140,000); AID 793; in the data active = inhibition above about 17%
NPY-Y1 antag ct = counter-screen for NPY-Y2 antagonists: human NPY-Y1 antagonism; shares compounds with NPY Y2 blocker; cell-based NPY-Y1 antagonism counterscreen; inhibition, % at 3.6 µM; actives 19% (n = 710); AID 1256; in the data active = inhibition above about 20%;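 also: cells challenged with NPY then isoproterenol with cAMP sensed through a CNG channel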
NPY-Y2 ant conf = confirmation of human neuropeptide Y receptor Y2 antagonists; shares compounds with NPY Y2 blocker; inhibition, % at 2.8 µM; HEK293 NPY-Y2 CNG channel, membrane potential fluorescence; actives 32% (n = 710);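 active = mean inhibition of triplicate wells above the hit cutoff set in the primary screen, cut at about 17% in these data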
Numbers stand for hits; . = inactive; / = no result shown. This is a sample that favours compounds with a hit; in the whole collection about 2.5% have one here.

SMILES	Ins promoter up	NPY-Y1 PAM-ag	Insulin prom inh	NPY2 pot ag	NPY-Y1 antag	NPY Y2 blocker	NPY-Y1 antag ct	NPY-Y2 ant conf
CCOc1ccc(-n2cc(C(=O)Nc3cccc(Cl)c3)c3cc(OC)c(OC)cc3c2=O)cc1	.	.	.	.	.	18	.	20
Cc1cccc(N2CCN(CC(O)COc3ccccc3Cl)CC2)c1 (configuration not stated)	.	.	/	.	/	/	/	/
O=C(NCCCCNC(=O)c1ccc(Br)s1)c1ccc(Br)s1	/	.	.	.	.	.	/	/
COCCNC(=O)CSCc1cc(C)cc(C)c1	.	.	/	.	.	/	/	/
O=C(Nc1ccc(Cl)cc1)c1csc(-c2ccccc2)n1	.	.	.	.	.	20	.	23
C=CCNc1nc(N2CCCC2)nc2ccccc12	.	.	79	.	.	20	.	19
C/C(Cn1nnc([N+](=O)[O-])n1)=N\NC(=O)c1ccc(O)cc1O	.	.	.	.	.	25	.	.
N#C/C(=C\c1cn(Cc2ccc(F)cc2)c2ccccc12)C(=O)NCc1ccco1	.	.	.	.	.	18	.	.
CCN(CC)C(=S)Nc1ccc(C(=O)OC)cc1	.	.	/	.	.	/	/	/
CC1=CC(C)(C)N(S(=O)(=O)c2ccc(C)cc2)c2ccc(C)cc21	.	.	.	.	.	21	24	20
CCOC(=O)c1ccc(N2C(=O)c3n[nH]c(-c4ccco4)c3C2c2ccc([N+](=O)[O-])cc2)cc1 (configuration not stated)	.	.	.	.	.	26	22	.
O=C(NC1CCCCCC1)c1ccc(S(=O)(=O)NCc2ccco2)cc1	.	.	.	.	.	21	.	.
COC(=O)c1ccccc1NC(=O)c1cnn2c(C(F)F)cc(C3CC3)nc12	/	.	.	.	.	19	44	32
O=c1c2ccccc2cnn1Cc1n[nH]c(=S)n1-c1ccc(Cl)cc1	.	.	.	.	.	28	.	.
COc1ccc(CSc2nc(C)cc(C)c2S(C)(=O)=O)cc1	.	.	.	.	.	/	/	/
CCOc1nc(-c2ccccc2O)nc2ccccc12	.	.	.	.	.	.	/	/
COc1cc(C)nc(N2CCCC(C(=O)Nc3ccccc3Br)C2)n1 (configuration not stated)	.	.	/	.	.	/	/	/
c1ccc(-c2oc3ncnc(NCCCN4CCOCC4)c3c2-c2ccccc2)cc1	.	.	/	.	.	18	.	.
Cc1ccccc1C(=O)Oc1ccc(Br)cc1C(=S)N1CCCC1	.	.	.	.	.	17	.	.
COc1ccccc1NS(=O)(=O)c1cc(NC(=S)Nc2cc(C)cc(C)c2)ccc1Cl	.	.	.	.	.	.	/	/
O=C(c1ccccc1)N(Cc1cccnc1)C1(C(=O)Nc2ccccc2)CCCCC1	.	.	.	.	.	19	.	.
O=C(O)C(Cc1c[nH]c2ccccc12)N1Cc2ccccc2C1=O (configuration not stated)	.	.	/	.	.	/	/	/
Cc1ccc(OCC(=O)NC(=S)Nc2cccc(NC(=O)c3ccccc3)c2)cc1	/	.	.	.	.	37	.	.
CCc1n[nH]c(=S)n1/N=C/c1cc(Br)c(OC)cc1OC	.	.	.	.	.	21	.	18
Cc1cc([N+](=O)[O-])cc(C)c1OCC(=O)N/N=C/c1ccc(OC(=O)c2ccccc2)cc1	.	.	.	.	.	20	.	.
SMILES	Ins promoter up	NPY-Y1 PAM-ag	Insulin prom inh	NPY2 pot ag	NPY-Y1 antag	NPY Y2 blocker	NPY-Y1 antag ct	NPY-Y2 ant conf
O=S(=O)(Nc1nc2ccccc2[nH]1)c1ccc2ccccc2c1	.	.	.	.	.	19	.	.
CN(C(=O)c1ccccn1)C1(C(=O)NC2CCCCC2)CCCCC1	/	.	.	.	.	.	/	/
CN(C)c1ccc(/C=C2\SC(=O)N(CC(O)Cn3c4ccccc4c4ccccc43)C2=O)cc1 (configuration not stated)	/	.	/	.	.	21	26	.
O=C(NCc1cccs1)C1CC(c2ccc(Cl)cc2)=NO1 (configuration not stated)	.	.	/	.	.	/	/	/
Cc1ccc(OCc2nc(C#N)c(NCc3ccc4c(c3)OCO4)o2)cc1	.	.	.	.	.	22	.	.
c1ccc(-c2nc(CSc3nnc(-c4cccs4)o3)cs2)cc1	/	.	/	.	.	20	.	20
OC(COc1cccc2ccccc12)CN1CCN(c2ccc(Cl)cc2)CC1 (configuration not stated)	.	.	/	.	/	/	/	/
COC(=O)Nc1ccc(S(=O)(=O)Nc2ccc(C)cc2)cc1	.	.	.	.	.	.	/	/
Cc1ccc(NS(=O)(=O)c2ccc(NC(=O)c3cccs3)cc2)c(C)c1	.	.	.	.	.	.	/	/
O=C(COC(=O)c1ccc(S(=O)(=O)NCc2ccco2)cc1)NC1CCCCCC1	.	.	.	.	.	.	/	/
COCCCNC(=O)CSC1=Nc2ccccc2C2=NC(CC(=O)NCc3ccccc3)C(=O)N12 (configuration not stated)	.	.	.	.	.	.	/	/
COc1cccc(C2=NOC(C(=O)NCc3ccco3)C2)c1 (configuration not stated)	/	.	.	.	.	.	/	/
C=CCOC(=O)C1C(=O)CC(C)(O)C(C(=O)OCC=C)C1c1ccc(OCC)cc1 (configuration not stated)	.	.	.	.	.	22	.	.
Cc1cccc(C)c1NC(=O)CCCSc1nnc(-c2ccc(Cl)cc2)n1-c1ccccc1	.	.	.	.	.	18	.	.
COc1ccc(-c2csc(N(CCCN3CCOCC3)C(=O)c3ccco3)n2)cc1	.	.	/	.	.	18	.	.
CCOC(=O)N1CCN(S(=O)(=O)c2ccc(C(=O)NNc3nc4c(C)cccc4s3)cc2)CC1	.	.	.	.	.	.	/	/
COc1ccccc1CCNCc1ccc(OC)c(OCc2ccccc2)c1	.	.	.	.	.	20	.	92
O=C(NCCc1nnc2ccc(NCC3CCCO3)nn12)c1ccccc1 (configuration not stated)	.	.	.	.	.	/	/	/
Cc1ccc(-c2nn3c(C)nnc3s2)cc1NC(=O)c1ccc(-c2ccc(Cl)cc2Cl)o1	.	.	/	.	.	19	22	24
Fc1cccc(CSc2ccc(-c3ccc4c(c3)OCO4)nn2)c1	.	.	/	.	.	19	.	.
O=C(COC(=O)c1nc(Cl)ccc1Cl)NCc1ccccc1	.	.	.	.	.	/	/	/
Cc1ccc(Oc2nc(CN3CCOCC3)nc3sc4c(c23)CCC(C)C4)cc1 (configuration not stated)	.	.	/	.	.	22	29	30
O=C(NCCc1ccncc1)c1ccccc1F	/	.	.	.	.	.	/	/
COc1ccc(S(=O)(=O)N2CCC(C(=O)Nc3cccc(Cl)c3)CC2)cc1OC	.	.	.	.	.	.	/	/
CCCCCCc1cc2cc(C(=O)Nc3ccccc3OC)c(=O)oc2cc1O	.	.	.	.	.	.	/	/
Cc1ccc(-c2csc(N(CCCN3CCOCC3)C(=O)c3ccco3)n2)cc1	.	.	.	.	.	18	.	.
